NPY2 pot ag: potentiators or agonists of human neuropeptide Y receptor Y2 | activation, % at 3.6 µM | AID 1359 | cells expressing NPY-Y2, potentiator/agonist read-out | P49146 | 220,000 tested, 0.45% active; in the data active means activation above about 27%;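 further: cells stimulated with NPY near EC25 plus isoproterenol at EC100; 0% = vehicle plus submaximal agonist and 100% = vehicle plus saturating agonist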
NPY Y2 blocker: antagonists of human neuropeptide Y receptor Y2 | NPY-Y2 expressing cells, antagonist mode | 140,000 tested, 0.99% active | inhibition, % at 2.7 µM | P49146;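 further: 0% = vehicle with agonist challenge and 100% = reference antagonist with challenge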
NPY-Y1 antag: NPY-Y1 (human) receptor antagonism; inhibition, % at 3.6 µM; AID 1040; HEK293-CNG Y1 cells, membrane potential fluorescence; NPY at EC95, then isoproterenol; 200,000 tested, 1% active; P25929;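 active means inhibition above the campaign mean inhibition of all tested compounds plus 3 SD, cut at about 20% in these data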;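 further: 0% = DMSO wells given NPY plus isoproterenol and 100% = isoproterenol alone without NPY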
Target sequence (P25929 whole entry, looked up): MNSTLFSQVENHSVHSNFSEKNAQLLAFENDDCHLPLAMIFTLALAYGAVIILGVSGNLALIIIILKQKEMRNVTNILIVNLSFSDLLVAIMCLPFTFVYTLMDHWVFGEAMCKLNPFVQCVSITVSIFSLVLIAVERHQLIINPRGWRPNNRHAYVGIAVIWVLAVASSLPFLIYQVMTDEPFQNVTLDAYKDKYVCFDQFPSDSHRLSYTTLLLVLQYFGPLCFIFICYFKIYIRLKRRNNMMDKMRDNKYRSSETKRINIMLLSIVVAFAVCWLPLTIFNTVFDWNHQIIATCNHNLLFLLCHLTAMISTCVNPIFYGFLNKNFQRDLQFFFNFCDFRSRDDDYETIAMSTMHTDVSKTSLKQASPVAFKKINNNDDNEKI
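material = HEK293 cells with Y1 receptor plus CNG channel | also added = NPY 25 nM then isoproterenol 1 µM plus Ro 20-1724 25 µM | schedule = dye 3 h, compound 60 min room temperature, stimulation 45 min | measured by = membrane potential fluorescence | benchmarks = high control isoproterenol alone, low control NPY with isoproterenol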
NPY-Y1 PAM-ag: human NPY-Y1 potentiation or agonism, primary screen | P25929 | NPY-Y1 expressing cells, potentiator/agonist activation | activation, % at 3.6 µM | 220,000 tested, 0.37% active; in the data active means activation above about 33%, passing the limit was not always enough;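 further: cells stimulated with NPY at EC10 then isoproterenol at EC100; 0% = low agonist plus stimulus and 100% = saturating agonist plus stimulus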
NPY1 antag conf: confirmation of human neuropeptide Y receptor Y1 antagonists | inhibition, % at 3.6 µM | HEK293-CNG NPY-Y1, membrane potential fluorescence, cAMP; NPY challenge against isoproterenol-raised cAMP | shares compounds with NPY-Y1 antag | 1,200 tested, 21% active; in the data active means inhibition above about 20%;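 further: 0% = vehicle with agonist plus stimulus and 100% = stimulus alone without agonist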
NPY2 antag ctr: human NPY-Y2 antagonism in NPY-Y1 counter-screen | 1,200 tested, 28% active | HEK293 NPY-Y2 CNG membrane potential fluorescence; cells given NPY, then isoproterenol | inhibition, % at 3.6 µM | shares compounds with NPY-Y1 antag;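 further: 0% = DMSO with agonist challenge and 100% = reference antagonist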
An asterisk follows results filed as active; nt = no result given; ! = repeats disagree. In the library only some 1.8% were active in any assay of this set; here they are far more common. Unless noted, no stated cut-off is given here; in the data, active means inhibition above about 17%; inactive means the rest.

SMILES	NPY2 pot ag	NPY Y2 blocker	NPY-Y1 antag	NPY-Y1 PAM-ag	NPY1 antag conf	NPY2 antag ctr
COc1ccc(Cc2noc(CN3CCN(C4CCc5ccccc5C4)CC3)n2)cc1OC (stereo unspecified)	-21.6	nt	10.2	-5.9	nt	nt
CC(NCC1(N2CCOCC2)CCCCC1)C(=O)Nc1ccc(Cl)cc1Cl (stereo unspecified)	-4.7	nt	-2.5	10.7	nt	nt
Cc1ccc(-c2nnc(N3CCC(C)CC3)c3ccccc23)cc1	-3.1	nt	29.2*	-3.0	11.6	7.1
Oc1ccc(-c2[nH]ncc2-c2cnn(-c3ccccc3)c2)c(O)c1	11.1	nt	25.3*	13.2	12.2	-1.1
CC(NC(=O)C(=O)N/N=C\c1cccc([N+](=O)[O-])c1)c1ccccc1 (stereo unspecified)	-21.4	nt	-2.7	5.9	nt	nt
CC(C)(C)C(=O)Nc1cc2nn(-c3ccccc3)nc2cc1Cl	15.8	0.4	20.4*	6.3	2.3	4.4
CCN1/C(=C/C=C/c2oc3ccc4ccccc4c3[n+]2CC)Oc2ccc3ccccc3c21	-28.3	nt	35.4*	-24.1	30.2*	29.5*
CC(C)CCNC(=O)CN(C(=O)CCC(=O)Nc1ccccn1)c1ccc(F)c(Cl)c1	17.4	nt	1.0	-7.2	nt	nt
O=C(Cn1nc(-c2ccccc2)ccc1=O)Nc1ccc(-n2cnnn2)cc1	19.5	nt	nt	22.4	nt	nt
Cn1cccc1-c1nc2ccccc2[nH]1	-1.8	nt	nt	-8.7	nt	nt
C=CCOC(=O)/C(=C\c1ccc(OC)cc1)NC(=O)c1ccco1	-9.8	3.4	88.6*	-0.9	-1.6	4.1
O=C(Nc1ccc(C(F)(F)F)cc1Cl)c1ccc(Cn2cc(Br)cn2)o1	-23.5	7.6	21.8*	-51.6	6.8	8.1
O=C(Nc1ccc(F)cc1)c1sc2cc(C(F)(F)F)cnc2c1-c1cccs1	-36.3	7.8	22.9*	-67.7	12.5	16.8
O=C(O)c1cc2nccc(-c3ccc(F)cc3)n2n1	-3.7	nt	4.7	5.2	nt	nt
Cc1nc(C(=O)Nc2cc(Cl)ccc2Cl)nn1-c1cc(OC(C)C)c(Cl)cc1Cl	-8.0	2.1	-1.4	-14.8	nt	nt
Cc1ccc(C)c(OCC(=O)N/N=C/c2c(C)nn(-c3ccccc3)c2Cl)c1	-17.9	11.9	21.1*	-5.4	5.3	12.3
CCc1ccc(/C=C\C(=O)N2CCc3ccccc3C2)cc1	-27.7	11.3	21.2*	-21.2	9.2	10.3
CCN(CC)CCN(Cc1cc2ccc(C)c(C)c2[nH]c1=O)C(=S)NCc1ccco1	-31.2	nt	27.1*	-19.9	14.6	15.5
CCc1nc2n(n1)C(O)c1cc([N+](=O)[O-])ccc1S2 (stereo unspecified)	-21.3	nt	nt	4.6	nt	nt
Cc1ccc(N2C(=O)c3ccccc3NC2C(C)Cc2ccc3c(c2)OCO3)cc1 (stereo unspecified)	-17.0	16.9	44.0*	-50.5	119.8*	108.2*
CC(C)C1N(C(N)=S)N=CC1(C)C (stereo unspecified)	-8.9	nt	nt	-20.8	nt	nt
CCCCCCC(=O)Nc1c2c(nc3ccccc13)N(C)CC2	0.0	9.9	24.5*	-34.5	6.2	8.4
O=C(O)CCSc1ccc2ccccc2n1	-38.0	16.3	6.3	-35.8	nt	nt
COc1ccc(C2C(Oc3ccccc3)C(=O)N2c2cc(C)ccc2C)cc1OC (stereo unspecified)	-4.2	9.8	22.4*	3.5	18.8	9.2
O=C1/C(=C/c2ccccn2)SC(=S)N1NS(=O)(=O)c1ccccc1	-28.9	nt	23.7*	-30.9	19.1	14.0
SMILES	NPY2 pot ag	NPY Y2 blocker	NPY-Y1 antag	NPY-Y1 PAM-ag	NPY1 antag conf	NPY2 antag ctr
Oc1cc2ccccc2cc1-c1n[nH]c(=S)o1	-28.6	14.9	40.2*	-25.6	18.9	14.4
CC(=O)NC(N(C#N)c1nc(Cl)nc(N(C)C)n1)C(Cl)(Cl)Cl (stereo unspecified)	-5.9	nt	nt	-3.4	nt	nt
CC(=O)N(C)C(c1ccc(N(C)C)cc1)c1nnnn1-c1c(C)cccc1C (stereo unspecified)	0.4	6.5	23.8*	-11.2	10.6	4.2
CCCC(=O)Nc1cccc(NC(=O)c2cccc([N+](=O)[O-])c2C)c1	11.3	2.8	-0.1	-15.3	nt	nt
CCCCC(O)(CCCC)C(=O)NN(C(=O)OC)c1ccccc1	6.5	8.4	26.1*	-5.8	24.8*	10.8
CN(C(=O)Cn1cc(C(F)(F)F)ccc1=O)c1c(N)n(Cc2ccccc2)c(=O)[nH]c1=O	4.2	nt	nt	-14.6	nt	nt
CCc1ccc2nc(NC(=O)CCCc3cccs3)sc2c1	-21.2	6.5	23.5*	-39.1	11.1	8.1
OC1CCN(Cc2cccc(Oc3ccccc3)c2)CC1	5.1	1.9	-1.8	1.2	nt	nt
Cc1ccc(Nc2c(-c3ccc(N4CCOCC4)cc3)nc3ncccn23)cc1	3.1	-0.4	7.5	-19.7	nt	nt
O=c1cnn([C@@H]2O[C@H](CO)[C@@H](O)[C@H]2O)c(=O)[nH]1	-1.5	-1.2	70.2*	1.7	-0.6	0.9
Cc1ccc2nc(NC(=O)Cc3cccs3)sc2c1	21.2	-3.8	-11.0	31.8	nt	nt
CCOc1ccccc1NC(=O)CCCN1C(=S)NC(C)(C)CC1C (stereo unspecified)	5.2	1.0	-1.9	11.3	nt	nt
O=C(O)CCC(=O)Nc1ccccc1N1CCOCC1	2.0	-0.8	-5.4	1.1	nt	nt
O=C(CSc1nnc(Cc2cccs2)n1CCc1ccccc1)N1CCCc2ccccc21	-18.8	13.0	22.0*	-18.4	6.6	6.1
Cc1cccc(N)c1-c1c(C)cccc1N	-2.7	nt	4.6	13.9	nt	nt
CCCC(c1nnnn1C(C)(C)C)N1CCN(Cc2ccccc2OC)CC1 (stereo unspecified)	-23.1	nt	22.2*	-10.5	6.9	5.2
c1ccc(COc2ccccc2CNC23CC4CC(CC(C4)C2)C3)cc1	-21.9	nt	158.0*	-63.7	110.5*	70.4*
CC(C)c1ccc(O)c(N)c1	-13.1	-1.2	-2.0	3.5	nt	nt
Cn1c2c(c(=O)n(C)c1=O)C(C(F)(F)F)(C(F)(F)F)N=C(CCC1CCCCC1)N2	-8.8	10.3	21.6*	-34.6	18.0	39.6*
Cc1cc(OCC(=O)N2CCc3ccccc3C2)c2c(-c3ccccc3)cc(=O)oc2c1	-21.7	13.3	20.8*	-0.2	13.1	10.7
Cc1cc(C)c(C#N)c(SCC(=O)c2cc(C)n(CCc3ccccc3)c2C)n1	3.5	0.7	23.6*	-10.5	9.6	11.3
CCN1CCN(CC(=O)c2ccc(OC)cc2)CC1	-6.4	nt	-3.5	-3.1	nt	nt
O=C(OCCN1C(=O)c2cccc3c(N4CCOCC4)ccc(c23)C1=O)c1ccc(Cl)cc1Cl	6.5	9.9	-0.2	-6.3	nt	nt
CCCC(=O)Nc1ccc(OCC(O)CNC(C)C)c(C(C)=O)c1 (stereo unspecified)	4.6	1.0	-3.6	-12.4	nt	nt
O=S(=O)(c1ccc(Br)cc1)n1c(Cc2ccccc2)nc2ccccc21	-3.9	3.8	20.8*	2.8	3.1	4.2
Cc1noc(C)c1CS(=O)(=O)c1ccc([N+](=O)[O-])cc1	-10.3	nt	0.9	12.6	nt	nt
